Calls of active or inactive are those of the source. The rule behind the calls is not given here.
Legend:
[1] = Percentage unbound in human plasma; assay type: ADME, cell-free
[2] = Intrinsic clearance in human liver microsomes assessed per mg of protein at 1 uM by LC/MS/MS analysis; assay type: ADME, Microsome
[3] = Percentage unbound in mouse plasma; assay type: ADME, cell-free
[4] = molecular target: T1, Prostaglandin D2 receptor 2 (Homo sapiens, UniProt Q9Y5Y4); assay: Displacement of [3H]PGD2 from human CRTH2 expressed in chinese hamster CHO cells by liquid scintillation counting; assay type: cell-based
T1 sequence (Q9Y5Y4 whole entry): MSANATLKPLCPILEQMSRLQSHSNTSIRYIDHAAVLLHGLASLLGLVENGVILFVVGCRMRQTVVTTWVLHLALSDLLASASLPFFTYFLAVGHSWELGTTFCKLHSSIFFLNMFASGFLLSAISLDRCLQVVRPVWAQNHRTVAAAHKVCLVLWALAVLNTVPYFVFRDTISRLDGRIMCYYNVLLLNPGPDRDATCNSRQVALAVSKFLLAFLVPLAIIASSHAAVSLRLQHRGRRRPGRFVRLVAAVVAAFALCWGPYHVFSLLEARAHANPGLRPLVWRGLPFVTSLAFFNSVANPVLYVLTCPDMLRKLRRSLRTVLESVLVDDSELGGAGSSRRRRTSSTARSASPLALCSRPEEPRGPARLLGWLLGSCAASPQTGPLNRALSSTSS
In short: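 Scintillation proximity competition assay: 2–5 μg human CRTH2 cell membranes, 1.5 nM [3H]PGD2, WGA-SPA beads, 10 mM HEPES/KOH pH 7.4, 10 mM MnCl2, protease inhibitors, 1% DMSO; 90 min, room temperature, shaking. Nonspecific binding defined with 1 μM PGD2. Ki by Cheng–Prusoff, mean of ≥3 independent dose–response experiments.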

[5] = Percentage unbound in rat plasma; assay type: ADME, cell-free
[6] = Clearance in BALB/c mouse at 5 mg/kg, po by LC/MS/MS analysis; assay type: ADME, organism-based; design: dose 5 mg/kg, route oral; conditions: in vivo
[7] = Intrinsic clearance in rat liver microsomes assessed per mg of protein at 1 uM by LC/MS/MS analysis; assay type: ADME, Microsome
[8] = Oral bioavailability in BALB/c mouse at 5 mg/kg by LC/MS/MS analysis; assay type: ADME, organism-based; conditions: in vivo
In short: (§1)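 Mouse PK after a 5 mg/kg oral dose.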

[9] = AUC in BALB/c mouse at 5 mg/kg, po; assay type: ADME, organism-based; design: dose 5 mg/kg, route oral; conditions: plasma; in short: as §1
[10] = molecular target: T2, Prostaglandin D2 receptor 2 (Homo sapiens) (UniProt Q9Y5Y4); assay: Partial agonist activity at human CRTH2 expressed in chinese hamster CHO cells by cellular dielectric spectroscopy relative to PGD2; assay type: functional, cell-based
T2 sequence (whole entry): T1 sequence (Q9Y5Y4 whole entry)
In short: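 CHO-CRTH2 cells seeded at 100000/well, grown 24 h at 37 °C, washed into HBSS/10 mM HEPES pH 7.4 with 1% DMSO; impedance recorded. Agonism: compound alone, 25 min read. Antagonism: PGD2 at EC80 added to cell–compound mixture, 25 min read. Run with 0.1% BSA.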

[11] = molecular target: T3, Prostaglandin D2 receptor 2 (Mus musculus, UniProt Q9Z2J6); assay: Displacement of [3H]PGD2 from mouse CRTH2 expressed in human HEK cells by liquid scintillation counting; assay type: cell-based, HEK293
T3 sequence (Q9Z2J6 whole entry): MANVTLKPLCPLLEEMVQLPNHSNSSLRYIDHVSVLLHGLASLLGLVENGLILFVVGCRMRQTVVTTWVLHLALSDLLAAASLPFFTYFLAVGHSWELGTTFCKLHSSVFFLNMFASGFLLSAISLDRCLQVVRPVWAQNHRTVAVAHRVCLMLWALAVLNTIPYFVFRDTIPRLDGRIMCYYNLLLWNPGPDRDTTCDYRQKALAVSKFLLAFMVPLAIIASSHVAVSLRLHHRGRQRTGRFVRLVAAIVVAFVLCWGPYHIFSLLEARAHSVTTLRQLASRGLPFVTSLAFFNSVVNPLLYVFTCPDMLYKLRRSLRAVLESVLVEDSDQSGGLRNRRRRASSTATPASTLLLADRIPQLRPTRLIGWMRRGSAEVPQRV
In short: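 Mouse CRTH2 cDNA stably expressed in HEK293(EBNA) cells (hygromycin-selected) and membranes made by nitrogen cavitation. SPA competition uses 2–5 μg membranes, 1.5 nM [3H]PGD2, HEPES/KOH pH 7.4 with 10 mM MnCl2, 1% DMSO, 90 min at room temperature. Nonspecific binding defined with 1 μM PGD2. Ki by Cheng–Prusoff, ≥3 independent experiments.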

[12] = Half life in BALB/c mouse at 5 mg/kg, po by LC/MS/MS analysis; assay type: ADME, organism-based; design: dose 5 mg/kg, route oral; conditions: in vivo
[13] = Apparent permeability across human Caco2 cells at 1 uM after 2 hrs by LC/MS/MS analysis; assay type: ADME, cell-based; conditions: Caco-2
Mus musculus [14] = assay: Antiinflammatory activity in BALB/c mouse contact hypersensitivity model assessed as inhibition of FITC-mediated ear swelling at 10 mg/kg, po administered 1 hr prior to and 7 hrs after the FITC-challenge measured 24 hrs after final dose; assay type: functional
In short: (§2)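 Female 9-week-old BALB/c mice sensitized on days 0 and 1 with 0.5% FITC in acetone/dibutyl phthalate (sham group: vehicle only). Right ear challenged on day 6 with 0.5% FITC. Compound given by oral gavage 1 h before and 7 h after challenge. Ear thickness measured before and 24 h after challenge. Reported as mean % inhibition ± SEM.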

[15] = molecular target: T1, Prostaglandin D2 receptor 2; assay: Antagonist activity human CRTH2 expressed in chinese hamster CHO cells assessed as inhibition of PGD2-induced [35S]GTPgamma binding by liquid scintillation counting; assay type: functional, cell-based
In short: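 10 μg human CRTH2 membranes in 20 mM HEPES/KOH pH 7.4, 10 mM MgCl2, 10 μg/mL saponin, 3 μM GDP, 150 mM NaCl, 2% DMSO, 30 °C. Preincubated 10 min, then 0.15 nM [35S]GTPγS for 30 min; stopped by centrifugation. Antagonism tested against 80 nM PGD2. Nonspecific binding with 10 μM GTPγS. Run without BSA.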

Mus musculus [16] = assay: Antiinflammatory activity in BALB/c mouse model assessed as inhibition of ovalbumin-induced eosinophil accumulation in bronchoalveolar lavage fluid at 10 mg/kg, po administered 1 hr prior to and 7 hrs after ovalbumin challenge for 3 days measured 8 hrs after final dose by cell counting; assay type: functional; conditions: Lung
In short: (§3)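 Compound given by oral gavage 1 h before and 7 h after each challenge. BAL taken 8 h after the last challenge. Total cells counted by hemocytometer; eosinophils counted on DiffQuik-stained cytospins. Reported as mean % inhibition ± SEM.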

[17] = molecular target: T1, Prostaglandin D2 receptor 2; assay: Antagonist activity at human CRTH2 expressed in human CHO cells by cellular dielectric spectroscopy
Mus musculus [18] = assay: Antiinflammatory activity in BALB/c mouse model assessed as inhibition of ovalbumin-induced eosinophil accumulation in bronchoalveolar lavage fluid at 30 mg/kg, po administered 1 hr prior to and 7 hrs after ovalbumin challenge for 3 days measured 8 hrs after final dose by cell counting; assay type: functional; conditions: Lung; in short: as §3
Mus musculus [19] = assay: Antiinflammatory activity in BALB/c mouse contact hypersensitivity model assessed as inhibition of FITC-mediated ear swelling at 30 mg/kg, po administered 1 hr prior to and 7 hrs after the FITC-challenge measured 24 hrs after final dose; assay type: functional; in short: as §2
[20] = AUC in BALB/c mouse at 5 mg/kg, po by LC/MS/MS analysis; assay type: ADME, organism-based; design: dose 5 mg/kg, route oral; conditions: plasma
Mus musculus [21] = assay: Antiinflammatory activity in BALB/c mouse model assessed as inhibition of ovalbumin-induced eosinophil accumulation in bronchoalveolar lavage fluid at 3 mg/kg, po administered 1 hr prior to and 7 hrs after ovalbumin challenge for 3 days measured 8 hrs after final dose by cell counting; assay type: functional; conditions: Lung; in short: as §3
[22] = Half life in BALB/c mouse at 1 mg/kg, iv by LC/MS/MS analysis; assay type: ADME, organism-based; design: dose 1 mg/kg, route intravenous; conditions: in vivo
Mus musculus [23] = assay: Antiinflammatory activity in BALB/c mouse contact hypersensitivity model assessed as inhibition of FITC-mediated ear swelling at 3 mg/kg, po administered 1 hr prior to and 7 hrs after the FITC-challenge measured 24 hrs after final dose; assay type: functional; in short: as §2

| SMILES | fraction unbound [1] | microsomal CLint at 1 µM [2] [µL/min/mg] | fraction unbound [3] | Ki [4] [nM] | fraction unbound [5] | CL/F [6] [mL/min/kg] | microsomal CLint at 1 µM [7] [µL/min/mg] | bioavailability [8] [%] | AUC [9] [ng·h/mL] | further results |
| --- | --- | --- | --- | --- | --- | --- | --- | --- | --- | --- |
| CN(C)S(=O)(=O)c1ccc(F)c(C#Cc2cc(Cl)ccc2OCC(=O)O)c1 | 0.009 | < 10 | 0.029 | 3.1 | 0.007 | 10 | < 10 | – | – | – |
| CC(C)c1ccc(S(C)(=O)=O)cc1C#Cc1cc(C#N)ccc1OCC(=O)O | – | – | – | 12 | – | 145 | – | 26 | 151 | – |
| Cc1ccc(S(=O)(=O)NC(C)C)cc1C#Cc1cc(Cl)ccc1OCC(=O)O | 0.004 | < 10 | 0.01 | 3.4 | 0.004 | – | 12 | – | – | – |
| CS(=O)(=O)c1ccc(F)c(C#Cc2cc(Cl)ccc2OCC(=O)O)c1 | 0.013 | – | 0.054 | 3.3 | 0.011 | 6.67 | – | 24 | 3240 | Emax [10]: 10% |
| O=C(O)COc1ccc(C(F)(F)F)cc1C#Cc1ccccc1Cl | – | – | – | 12 | – | – | – | – | – | Emax [10]: 60% |
| Cc1ccc(S(=O)(=O)N(C)CC(C)C)cc1C#Cc1cc(Cl)ccc1OCC(=O)O | – | 79 | – | 4.2 | – | – | 119 | – | – | – |
| O=C(O)COc1ccc(Cl)cc1C#Cc1ccc(CO)cc1F | – | < 10 | – | 28 | – | 35 | < 10 | 3 | – | – |
| CCCS(=O)(=O)c1cccc(C#Cc2cc(C#N)ccc2OCC(=O)O)c1 | – | – | – | 21 | – | – | – | – | – | Emax [10]: 30% |
| CCCS(=O)(=O)c1ccc(C)c(C#Cc2cc(C#N)ccc2OCC(=O)O)c1 | – | – | – | 7 | – | 18.3 | – | 24 | 1370 | Activity [10]: inactive |
| Cc1ccc(S(=O)(=O)N(C)C(C)C)cc1C#Cc1cc(Cl)ccc1OCC(=O)O | 0.002 | < 10 | 0.005 | 3.8 | – | – | 64 | – | – | – |
| CC(C)c1ccc(S(C)(=O)=O)cc1C#Cc1cc(Cl)ccc1OCC(=O)O | 0.003 | – | 0.013 | 4.6 | 0.004 | 8.33 | – | 29 | 2650 | – |
| CC(C)S(=O)(=O)c1ccc(F)c(C#Cc2cc(Cl)ccc2OCC(=O)O)c1 | – | – | – | 4 | – | 5.83 | – | 130 | – | – |
| CCCS(=O)(=O)c1ccc(F)c(C#Cc2cc(Cl)ccc2OCC(=O)O)c1 | 0.01 | 12 | 0.007 | 3.4 | 0.004 | 6.67 | < 10 | – | 6140 | Ki [11]: 0.37 nM; half-life [12]: 1.9 h; Papp at 2 h, 1 µM [13]: 10.8 ×10⁻⁶ cm/s; inhibition in vivo at 10 mg/kg (Mus musculus [14]): 54%; IC50 [15]: 8 nM; inhibition in vivo at 10 mg/kg (Mus musculus [16]): 27%; IC50 [17]: 28 nM; inhibition in vivo at 30 mg/kg (Mus musculus [18]): 55%; inhibition in vivo at 30 mg/kg (Mus musculus [19]): 48%; AUC [20]: 6140 ng·h/mL; inhibition in vivo at 3 mg/kg (Mus musculus [21]): 19%; half-life [22]: 2 h; inhibition in vivo at 3 mg/kg (Mus musculus [23]): 36% |
| CS(=O)(=O)c1cccc(C#Cc2cc(Cl)ccc2OCC(=O)O)c1 | – | – | – | 15 | – | – | – | – | – | Emax [10]: 10% |
| CCCS(=O)(=O)c1cccc(C#Cc2cc(-c3ccccc3)ccc2OCC(=O)O)c1 | – | – | – | 19 | – | – | – | – | – | Emax [10]: 68% |
| Cc1ccc(S(=O)(=O)N2CCOCC2)cc1C#Cc1cc(Cl)ccc1OCC(=O)O | – | < 10 | – | 3.6 | – | 31.7 | 10 | 48 | 1220 | – |
| Cc1ccc(S(=O)(=O)N2CCCCC2C)cc1C#Cc1cc(Cl)ccc1OCC(=O)O (stereo not drawn) | – | 89 | – | 1.9 | – | – | 418 | – | – | – |
| Cc1ccc(S(C)(=O)=O)cc1C#Cc1cc(Cl)ccc1OCC(=O)O | 0.017 | 14 | 0.027 | 5 | 0.014 | 23.3 | 18 | 49 | 1800 | Emax [10]: 10% |
| COCCN(C)S(=O)(=O)c1ccc(C)c(C#Cc2cc(Cl)ccc2OCC(=O)O)c1 | 0.006 | 32 | 0.007 | 4.1 | 0.007 | – | 49 | – | – | – |
| CCNS(=O)(=O)c1ccc(C)c(C#Cc2cc(Cl)ccc2OCC(=O)O)c1 | 0.005 | < 10 | 0.008 | 4.4 | 0.008 | – | 24 | – | – | – |
| COCCNS(=O)(=O)c1ccc(C)c(C#Cc2cc(Cl)ccc2OCC(=O)O)c1 | – | < 10 | – | 3.6 | – | 33.3 | < 10 | 33 | 831 | – |
| CCCS(=O)(=O)c1ccc(Cl)c(C#Cc2cc(Cl)ccc2OCC(=O)O)c1 | 0.003 | < 10 | 0.006 | 2.1 | 0.002 | 16.7 | < 10 | 112 | – | – |
| Cc1ccc(S(=O)(=O)N(C)C)cc1C#Cc1cc(Cl)ccc1OCC(=O)O | 0.004 | < 10 | 0.01 | 5 | 0.004 | – | 22 | – | – | – |

— ChEMBL document CHEMBL1914440, “Discovery of potent, selective, and orally bioavailable alkynylphenoxyacetic acid CRTH2 (DP2) receptor antagonists for the treatment of allergic inflammatory diseases” (J Med Chem, 2011)
